Measurements taken from ChEMBL document CHEMBL1671680, “Pradimicin S, a highly soluble nonpeptidic small-size carbohydrate-binding antibiotic, is an anti-HIV drug lead for both microbicidal and systemic use” (Antimicrob Agents Chemother, 2010).
Converted amounts (≈) assume the structure as drawn. The source made the active and inactive calls. The calls are words filed in the database; no cut-off is given here.

What was measured:
[1] = tested on: Human immunodeficiency virus 1; experiment: Antiviral activity against R5 tropic HIV-1 clade B isolate US2 infected in human PBMC assessed as inhibition of viral replication […] by ELISA; assay type: functional, organism-based; conditions: Human immunodeficiency virus 1, clade B isolate US2
How it was run: (§1)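 PBMCs from healthy donors were stimulated with PHA (2 μg/ml) for 3 days, then seeded at 0.5 × 10^6 cells/well in RPMI 1640 with 10% FCS, IL-2 (25 U/ml) and compound. Virus was added at a final 250 pg p24/ml. Supernatant was taken at day 12 for p24 antigen ELISA.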

PBMC [2] = experiment: Immunostimulatory activity against human PBMC assessed as GM-CSF production at 21 uM after 72 hrs; assay type: functional, cell-based
How it was run: (§2)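 PBMCs and PHA blasts from three donors (three independent experiments) cultured with 21 μM compound; supernatants collected at 72 h; cytokines quantified with the Bio-Plex human 27-plex bead immunoassay.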

PBMC [3] = experiment: Cytotoxicity against human PBMC cells at 500 uM after 7 days; assay type: cell-based; conditions: 168 h
How it was run: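 Mock-infected PHA-stimulated PBMC exposed to compound in RPMI 1640 with 10% FCS and IL-2 (25 U/ml); viability measured by trypan blue staining at day 7.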

PBMC [4] = experiment: Immunostimulatory activity against human PBMC assessed as IL-12 production at 22 uM after 72 hrs; assay type: functional, cell-based
How it was run: (§3)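 Unstimulated PBMCs and PHA-blasts from three donors, in three independent experiments, cultured with test compound at 20 μg/ml (21 or 22 μM). Supernatants collected after 72 h. The cytokine profile was read on a Bio-Plex 27-plex human cytokine bead immunoassay, using beads coupled to cytokine-specific monoclonal antibodies and run per the kit instructions.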

[5] = tested on: Human immunodeficiency virus 1; experiment: Antiviral activity against HIV-1 3B infected in human CEM cells assessed as inhibition of virus-induced cytopathicity after 3 to 4 days by microscopic analysis; assay type: functional, organism-based; conditions: Human immunodeficiency virus 1, 3B, CCRF-CEM
How it was run: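 CEM or C8166 cells at 5 × 10^5/ml infected with HIV-1 at 100 CCID50 per ml, then mixed 1:1 with compound dilutions and held at 37°C for 3–4 days. Giant cells were counted microscopically at ×100 against untreated infected cultures. EC50 is the concentration cutting syncytium formation by 50%.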

[6] = tested on: Human immunodeficiency virus 1; experiment: Antiviral activity against HIV-1 3B cells infected in human PBMC cells assessed as inhibition of virus-induced cytopathicity after 3 to 4 days by microscopic analysis; assay type: functional, organism-based; conditions: Human immunodeficiency virus 1, 3B
[7] = tested on: Human immunodeficiency virus 1; experiment: Antiviral activity against X4 tropic HIV-1 3B infected in human Raji cells expressing DC-SIGN gene assessed as inhibition of virus capture by Raji cells after 60 mins by ELISA; assay type: functional, organism-based; conditions: Human immunodeficiency virus 1, 3B, 1 h
PBMC [8] = experiment: Immunostimulatory activity against human PBMC assessed as suppression of G-CSF production at 21 uM after 72 hrs; assay type: functional; how it was run: as §3
[9] = tested on: Human immunodeficiency virus 1; experiment: Ratio of KD for HIV-1 HXB2 gp41 to KD for HIV-1 3B gp120
How it was run: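 SPR was run at 25°C. HIV-1 IIIB gp120 (CHO-derived, 122 RU) and HXB2 gp41 (Pichia-derived, 58 RU) were amine-coupled to a CM5 chip. Compound (2.5–40 μM, 2-fold steps) in HBS-P pH 7.4 with 10 mM CaCl2 was injected for 2 min at 45 μl/min, and dissociation was followed for 6 min. Apparent ka, kd and KD came from a 1:1 model fit of the three lowest concentrations.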

[10] = tested on: Human immunodeficiency virus 1; experiment: Binding affinity to HIV-1 3B gp120 assessed as association rate constant after 6 mins by SPR analysis in presence of 10 mM CaCl2
[11] = Binding affinity to HIV-1 HXB2 gp41 after 6 mins by SPR analysis in presence of 10 mM CaCl2; set-up: species or system Human immunodeficiency virus 1
[12] = tested on: Human immunodeficiency virus 1; experiment: Ratio of EC50 for compound pretreated HIV-1 3B isolate 42 harboring gp120 mutant infected in human CEM cells to EC50 for HIV-1 3B expressing wild type gp120; assay type: functional, CCRF-CEM
PBMC [13] = experiment: Immunostimulatory activity against human PBMC assessed as MCP-1 production at 22 uM after 72 hrs; assay type: functional, cell-based; how it was run: as §3
[14] = tested on: Human immunodeficiency virus 1; experiment: Ratio of EC90 to EC50 for R5 tropic HIV-1 clade A/E isolate ID12 infected in human PBMC; assay type: functional
[15] = Chemical stability of the compound in PBS solution at 50 degC after 4 days by HPLC; assay type: physicochemical; conditions: buffer, 96 h
How it was run: (§4)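 1 mM compound held 4 days in PBS at 50°C, or in 7 mM sodium phosphate pH 4.0 at room temperature; then analysed by reverse-phase HPLC (phosphate/heptanesulfonate pH 3.2 buffer–acetonitrile gradient, 1 ml/min).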

[16] = Cytotoxicity against human HeLa cells after 3 to 4 days; assay type: cell-based
How it was run: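 Cells seeded at 20,000–75,000 per well with compound dilutions, incubated 3–4 days at 37°C, and counted on a Coulter particle counter; CC50 is the concentration inhibiting proliferation by 50%.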

PBMC [17] = experiment: Immunostimulatory activity against human PBMC assessed as IL1-beta production at 22 uM after 72 hrs; assay type: functional, cell-based; how it was run: as §3
PBMC [18] = experiment: Immunostimulatory activity against human PBMC assessed as IL-8 production at 22 uM after 72 hrs; assay type: functional, cell-based; how it was run: as §3
[19] = Cytotoxicity against human CEM cells after 7 days by trypan blue staining; assay type: cell-based, CCRF-CEM
PBMC [20] = experiment: Immunostimulatory activity against human PBMC assessed as IL-6 production at 21 uM after 72 hrs; assay type: functional, cell-based; how it was run: as §3
[21] = Chemical stability of the compound in 7mM sodium phosphate buffer after 4 days by HPLC at pH 4; assay type: physicochemical; conditions: pH 4, 96 h; how it was run: as §4
[22] = tested on: Human immunodeficiency virus 1; experiment: Ratio of ka for HIV-1 3B gp120 to ka for HIV-1 HXB2 gp41
[23] = tested on: Human immunodeficiency virus 1; experiment: Antiviral activity against R5 tropic HIV-1 clade A isolate UG273 infected in human PBMC assessed as inhibition of viral replication […] by ELISA; assay type: functional, organism-based; conditions: Human immunodeficiency virus 1, clade A isolate UG273; how it was run: as §1
PBMC [24] = experiment: Immunostimulatory activity against human PBMC assessed as IL-9 production at 21 uM after 72 hrs; assay type: functional, cell-based; how it was run: as §3
PBMC [25] = experiment: Immunostimulatory activity against human PBMC assessed as G-CSF production at 21 uM after 72 hrs; assay type: functional, cell-based; how it was run: as §2
[26] = tested on: Human immunodeficiency virus 1; experiment: Ratio of kd for HIV-1 HXB2 gp41 to kd for 3B gp120
PBMC [27] = experiment: Immunostimulatory activity against human PBMC assessed as suppression of IL-15 production at 21 uM after 72 hrs; assay type: functional; how it was run: as §3
PBMC [28] = experiment: Immunostimulatory activity against human PBMC assessed as MCP-1 production at 21 uM after 72 hrs; assay type: functional, cell-based; how it was run: as §3
[29] = tested on: Human immunodeficiency virus 1; experiment: Antiviral activity against X4 tropic HIV-1 3B infected in human PBMC assessed as inhibition of viral replication […] by ELISA; assay type: functional, organism-based; conditions: Human immunodeficiency virus 1, 3B; how it was run: as §1
[30] = Cytotoxicity against human PBMC after 7 days by trypan blue staining; assay type: cell-based
[31] = Aqueous solubility of the compound at physiological pH; assay type: physicochemical; conditions: aqueous medium
[32] = Aqueous solubility of the compound; assay type: physicochemical; conditions: aqueous medium; read-out: Activity
[33] = Cytotoxicity against human MT4 cells after 7 days by trypan blue staining; assay type: cell-based
PBMC [34] = experiment: Cytotoxicity against human PBMC cells at 50 uM after 7 days; assay type: cell-based; conditions: 168 h

For `CN[C@@H]1[C@H](O[C@@H]2O[C@H](CO)[C@@H](O)[C@H](OS(=O)(=O)O)[C@H]2O)[C@@H](O)[C@H](O[C@H]2c3cc(C)c(C(=O)N[C@H](C)C(=O)O)c(O)c3-c3c(cc4c(c3O)C(=O)c3cc(OC)cc(O)c3C4=O)[C@@H]2O)O[C@@H]1C` [PRADIMICIN S], the EC50 [1] was 11 µM, the Activity (PBMC [2]) was “inactive” and the Activity (PBMC [3]) was over 95%. The Activity (PBMC [4]) was “inactive”, the EC50 [5] was 8.9 µM and the EC50 [6] was 8.5 µM. The IC50 [7] was 11 µM, the “fold change (FC)” value (PBMC [8]) was 2 and the Ratio [9] was 30. For the same compound, the Ka [10] was 1.27 ×10⁴ /M/s, the Kd [11] was 9.93 µM and the “Ratio EC50” value [12] was “>=20”. The Activity (PBMC [13]) was “inactive”, the Ratio [14] was 2 and the Stability [15] was “Stable”. The CC50 [16] was over 230 µM, the Activity (PBMC [17]) was “inactive” and the Activity (PBMC [18]) was “inactive”. The CC50 at 168 h [19] was over 100 µM, the Activity (PBMC [20]) was “inactive” and the Stability [21] was “Stable”. The ka ratio [22] was 10, the EC50 [23] was 15 µM and the Activity (PBMC [24]) was “inactive”. For the same compound, the Activity (PBMC [25]) was “inactive”, the kd ratio [26] was 5 and the “fold change (FC)” value (PBMC [27]) was 2. For the same compound, the Activity (PBMC [28]) was “inactive” and the EC50 [29] was 8.5 µM.
With `CN[C@@H]1[C@H](O[C@@H]2OC[C@@H](O)[C@H](O)[C@H]2O)[C@@H](O)[C@H](O[C@H]2c3cc(C)c(C(=O)N[C@H](C)C(=O)O)c(O)c3-c3c(cc4c(c3O)C(=O)c3cc(OC)cc(O)c3C4=O)[C@@H]2O)O[C@@H]1C` [PRADIMICIN A] the EC50 [1] was 6 µM, the Activity (PBMC [2]) was “inactive” and the Activity (PBMC [4]) was “inactive”. For the same compound, the EC50 [5] was 5.9 µM, the IC50 [7] was 3.5 µM and the “fold change (FC)” value (PBMC [8]) was 2. For the same compound, the CC50 at 168 h [30] was over 50 µM, the Ka [10] was 1.49 ×10⁴ /M/s and the Kd [11] was 14.9 µM. The Activity (PBMC [13]) was “inactive”, the Ratio [14] was 2 and the solubility [31] was over 20 µM. For the same compound, the solubility [32] was 50 µM (≈ 42 µg/mL), the CC50 [16] was over 50 µM and the Activity (PBMC [17]) was “inactive”. The Activity (PBMC [18]) was “inactive”, the CC50 at 168 h [19] was over 100 µM and the Activity (PBMC [20]) was “inactive”. The EC50 [23] was 5.9 µM, the Activity (PBMC [24]) was “inactive” and the Activity (PBMC [25]) was “inactive”. For the same compound, the “fold change (FC)” value (PBMC [27]) was 2, the CC50 at 168 h [33] was over 50 µM and the Activity (PBMC [28]) was “inactive”. For the same compound, the EC50 [29] was 2.6 µM and the Activity (PBMC [34]) was over 95%.
